From ChEMBL document CHEMBL4680221, “Discovery of pyrazole derivatives as cellular active inhibitors of histone lysine specific demethylase 5B (KDM5B/JARID1B)” (Eur J Med Chem, 2020)
The source made the active and inactive calls. The calls are words filed in the database; no cut-off is given here.

Legend:
[1] = test system: MKN-45; experiment: Antiproliferative activity against human MKN-45 cells assessed as reduction in cell proliferation measured after 4 days by MTS assay; type: functional, cell-based; conditions: MKN-45, 96 h
In short: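 MKN45 cells were seeded at 3×10^3 cells per well and treated for 4 or 6 days, as indicated. Proliferation was read by MTS assay and IC50 derived. Three independent experiments, mean ± SD.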

[2] = target: T1, Lysine-specific demethylase 4A (Homo sapiens) (UniProt O75164); experiment: Inhibition of KDM4A (unknown origin) at 0.01 uM relative to control
T1 sequence (whole entry): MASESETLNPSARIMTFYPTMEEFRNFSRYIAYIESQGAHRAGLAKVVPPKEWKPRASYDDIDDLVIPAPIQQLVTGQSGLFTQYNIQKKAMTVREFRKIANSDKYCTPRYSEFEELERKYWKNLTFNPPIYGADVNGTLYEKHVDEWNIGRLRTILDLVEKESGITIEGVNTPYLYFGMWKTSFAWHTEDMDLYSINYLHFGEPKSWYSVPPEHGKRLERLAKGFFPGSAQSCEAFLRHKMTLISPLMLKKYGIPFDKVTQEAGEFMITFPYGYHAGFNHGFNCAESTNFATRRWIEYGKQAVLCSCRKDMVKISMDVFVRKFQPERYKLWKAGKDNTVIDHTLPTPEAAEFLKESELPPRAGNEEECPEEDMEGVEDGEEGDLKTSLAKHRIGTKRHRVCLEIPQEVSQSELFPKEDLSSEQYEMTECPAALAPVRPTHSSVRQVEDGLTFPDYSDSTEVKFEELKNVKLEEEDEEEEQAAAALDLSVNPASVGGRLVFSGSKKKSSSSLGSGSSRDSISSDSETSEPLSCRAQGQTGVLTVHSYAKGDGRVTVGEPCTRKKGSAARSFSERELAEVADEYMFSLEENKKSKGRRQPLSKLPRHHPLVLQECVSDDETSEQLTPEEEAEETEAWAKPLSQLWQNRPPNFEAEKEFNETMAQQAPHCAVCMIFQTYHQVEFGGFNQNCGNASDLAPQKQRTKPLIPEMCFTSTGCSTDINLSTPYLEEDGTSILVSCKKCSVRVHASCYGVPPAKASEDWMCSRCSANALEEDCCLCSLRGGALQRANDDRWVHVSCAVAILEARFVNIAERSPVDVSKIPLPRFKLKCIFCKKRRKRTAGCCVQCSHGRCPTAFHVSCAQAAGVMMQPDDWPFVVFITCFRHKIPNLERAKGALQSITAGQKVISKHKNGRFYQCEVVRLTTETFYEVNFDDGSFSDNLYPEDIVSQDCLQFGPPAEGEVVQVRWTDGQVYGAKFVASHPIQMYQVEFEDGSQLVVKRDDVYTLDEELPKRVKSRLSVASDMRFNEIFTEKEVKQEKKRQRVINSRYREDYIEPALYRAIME

[3] = target: T2, Lysine-specific demethylase 4C (Homo sapiens) (UniProt Q9H3R0); experiment: Inhibition of KDM4C (unknown origin) at 0.01 uM relative to control
T2 sequence (whole entry): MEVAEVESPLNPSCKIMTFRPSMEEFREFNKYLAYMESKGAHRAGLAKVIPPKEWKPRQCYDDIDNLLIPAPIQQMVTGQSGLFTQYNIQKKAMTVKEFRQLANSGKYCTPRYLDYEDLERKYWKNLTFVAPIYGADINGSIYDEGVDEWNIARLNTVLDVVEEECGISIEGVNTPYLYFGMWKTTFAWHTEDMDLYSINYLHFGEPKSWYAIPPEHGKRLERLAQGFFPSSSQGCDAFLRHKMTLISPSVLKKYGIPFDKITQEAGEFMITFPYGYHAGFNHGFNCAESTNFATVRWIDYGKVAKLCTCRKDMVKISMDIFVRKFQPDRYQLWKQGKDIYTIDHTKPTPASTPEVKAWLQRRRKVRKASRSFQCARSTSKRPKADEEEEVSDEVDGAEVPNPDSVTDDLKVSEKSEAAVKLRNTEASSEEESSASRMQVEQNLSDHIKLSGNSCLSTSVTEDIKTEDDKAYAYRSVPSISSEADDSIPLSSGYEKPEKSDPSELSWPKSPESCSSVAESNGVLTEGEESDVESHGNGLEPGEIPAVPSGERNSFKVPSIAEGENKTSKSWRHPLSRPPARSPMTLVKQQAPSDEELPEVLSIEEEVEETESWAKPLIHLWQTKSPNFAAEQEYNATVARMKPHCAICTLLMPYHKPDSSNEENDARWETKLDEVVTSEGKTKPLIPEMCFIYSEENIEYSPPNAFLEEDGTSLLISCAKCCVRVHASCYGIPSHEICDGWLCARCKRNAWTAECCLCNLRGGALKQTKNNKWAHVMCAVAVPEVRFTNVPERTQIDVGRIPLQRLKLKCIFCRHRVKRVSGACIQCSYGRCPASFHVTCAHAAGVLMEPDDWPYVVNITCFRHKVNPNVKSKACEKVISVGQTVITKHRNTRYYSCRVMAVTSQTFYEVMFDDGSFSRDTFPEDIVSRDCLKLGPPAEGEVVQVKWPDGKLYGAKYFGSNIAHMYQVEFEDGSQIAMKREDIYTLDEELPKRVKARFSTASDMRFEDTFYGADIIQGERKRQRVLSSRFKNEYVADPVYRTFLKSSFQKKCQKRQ

[4] = test system: MKN-45; experiment: Inhibition of colony formation in human MKN-45 cells measured after 10 days by crystal violet staining based microscopic analysis; type: functional, cell-based; conditions: time 10.0 day
In short: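 1000 MKN45 cells were seeded in 6-well plates and treated. The medium was then replaced and cells were cultured another 10 days. Colonies were fixed with cold methanol, stained with crystal violet and photographed under a microscope.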

[5] = test system: MKN-45; experiment: Inhibition of KDM4 in human MKN-45 cells assessed as increase in H3K9me2 accumulation at 0.5 to 20 uM measured after 5 days by Western blot analysis; type: cell-based; conditions: dose 0.5-20 µM, time 5.0 day
In short: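 MKN45 cells were treated for 5 days and lysed in RIPA buffer. About 30 µg protein was run on 10% SDS-PAGE and transferred to 0.2 µm nitrocellulose, then blocked with 5% milk in PBS for 2 h. Blots were probed for histone methylation marks with histone 3 as loading control and detected by ECL.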

[6] = target: T3, Lysine-specific demethylase 5C (Homo sapiens, UniProt P41229); experiment: Inhibition of KDM5C (unknown origin) at 1 uM relative to control
[7] = target: T3, Lysine-specific demethylase 5C; experiment: Inhibition of KDM5C (unknown origin) at 0.25 uM relative to control

T3 sequence (P41229 whole entry): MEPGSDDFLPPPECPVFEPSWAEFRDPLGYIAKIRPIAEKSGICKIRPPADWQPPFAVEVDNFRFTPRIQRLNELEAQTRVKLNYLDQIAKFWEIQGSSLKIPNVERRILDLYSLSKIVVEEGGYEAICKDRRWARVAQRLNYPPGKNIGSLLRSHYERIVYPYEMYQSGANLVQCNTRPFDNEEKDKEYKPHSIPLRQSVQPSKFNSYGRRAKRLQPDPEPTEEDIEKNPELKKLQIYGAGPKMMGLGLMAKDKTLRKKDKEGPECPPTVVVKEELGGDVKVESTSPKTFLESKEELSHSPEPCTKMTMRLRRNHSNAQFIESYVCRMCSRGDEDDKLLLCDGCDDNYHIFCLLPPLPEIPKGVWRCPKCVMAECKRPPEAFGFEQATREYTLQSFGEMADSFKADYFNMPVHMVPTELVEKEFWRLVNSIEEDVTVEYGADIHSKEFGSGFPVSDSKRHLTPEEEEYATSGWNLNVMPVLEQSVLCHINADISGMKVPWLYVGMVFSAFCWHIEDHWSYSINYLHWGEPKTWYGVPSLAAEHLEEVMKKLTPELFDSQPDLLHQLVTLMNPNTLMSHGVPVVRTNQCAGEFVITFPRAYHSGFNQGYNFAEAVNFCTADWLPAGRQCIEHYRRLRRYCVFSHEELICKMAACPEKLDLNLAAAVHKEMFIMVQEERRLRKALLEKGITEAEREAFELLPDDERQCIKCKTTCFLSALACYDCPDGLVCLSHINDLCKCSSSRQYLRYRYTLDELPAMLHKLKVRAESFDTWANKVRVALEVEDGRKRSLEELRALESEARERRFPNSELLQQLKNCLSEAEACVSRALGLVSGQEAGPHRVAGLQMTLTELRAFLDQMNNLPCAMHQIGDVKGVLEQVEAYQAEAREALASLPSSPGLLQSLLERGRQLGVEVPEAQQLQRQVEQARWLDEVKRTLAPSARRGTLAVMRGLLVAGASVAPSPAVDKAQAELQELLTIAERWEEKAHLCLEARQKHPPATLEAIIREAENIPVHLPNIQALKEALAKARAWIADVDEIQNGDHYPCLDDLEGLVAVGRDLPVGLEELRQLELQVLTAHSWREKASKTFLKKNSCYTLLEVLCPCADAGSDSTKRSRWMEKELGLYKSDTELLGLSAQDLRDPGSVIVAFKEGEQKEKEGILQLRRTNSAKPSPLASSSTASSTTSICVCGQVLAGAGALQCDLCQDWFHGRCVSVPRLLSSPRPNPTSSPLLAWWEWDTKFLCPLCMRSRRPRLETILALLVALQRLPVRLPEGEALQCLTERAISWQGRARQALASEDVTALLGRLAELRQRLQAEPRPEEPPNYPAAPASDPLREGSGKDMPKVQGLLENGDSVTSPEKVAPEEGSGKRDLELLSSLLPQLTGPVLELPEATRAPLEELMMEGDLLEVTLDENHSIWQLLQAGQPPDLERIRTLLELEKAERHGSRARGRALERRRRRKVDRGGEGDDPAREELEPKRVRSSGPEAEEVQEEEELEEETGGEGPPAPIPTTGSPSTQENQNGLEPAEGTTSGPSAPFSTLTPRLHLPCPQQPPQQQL

- IC50 [1]: 26.7 µM
- inhibition [2]: 5.12%
- inhibition [3]: 3.52%
- inhibition [6]: 80.2%
- inhibition [7]: 62.1%
SMILES: COc1ccc(-n2cc(C(=O)NCC(C)(C)N3CCOCC3)c(-c3ccccc3)n2)cc1
- inhibition [4]: Active
- inhibition [5]: inactive
